Measured values taken from ChEMBL document CHEMBL3745600, “2-Amino-thiophene derivatives present antileishmanial activity mediated by apoptosis and immunomodulation in vitro” (Eur J Med Chem, 2015).
Calls of active or inactive are those of the source. The rule behind the calls is not given here.

Columns and labels:
[1] = tested on: Peritoneal macrophage cell; assay: Immunomodulatory activity in Swiss mouse peritoneal macrophages infected with promastigotes form of Leishmania amazonensis IFLA/BR/67/PH8 assessed as increase of TNFalpha production at 6.25 to 25 uM after 72 hrs by sandwich ELISA; assay type: functional, cell-based
Procedure, shortened: (§1)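 Supernatants came from infected macrophages treated for 72 h at 37°C, 5% CO₂. TNF-α, IL-12 and IL-10 were measured by sandwich ELISA at 450 nm against murine recombinant cytokine standards. NO was estimated as nitrite by the Griess reaction at 540 nm against a sodium nitrite standard. LPS (10 mg/L) served as positive control. Three experiments were run in triplicate.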

[2] = tested on: Leishmania amazonensis; assay: Antileishmanial activity against promastigotes of Leishmania amazonensis IFLA/BR/67/PH8 assessed as induction of necrosis using Annexin-V-FITC/PI staining at IC50 after 4 hrs by flow cytometry (reference value: 2.6%); assay type: functional
[3] = Selectivity index, ratio of CC50 for Swiss mouse peritoneal macrophages to EC50 for axenic amastigotes of Leishmania amazonensis IFLA/BR/67/PH8
Procedure, shortened: (§2)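 Promastigote values came from haemocytometer counts after 72 h at 25°C. Axenic amastigote values came from MTT readings after 24 h at 32°C, using amastigotes differentiated at pH 4.6. All 50% values were obtained by probit regression.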

[4] = tested on: Leishmania amazonensis; assay: Antileishmanial activity against axenic amastigotes of Leishmania amazonensis IFLA/BR/67/PH8 infected in Swiss mouse peritoneal macrophages assessed as reduction of survival rate after 72 hrs by light microscopy analysis; assay type: functional, organism-based
Procedure, shortened: (§3)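 Peritoneal macrophages were plated on glass coverslips at 1 x 10^6 cells/mL in supplemented RPMI 1640 and allowed to adhere for 2 h at 34°C, 5% CO₂. They were infected for 3 h with stationary-phase promastigotes at 10 parasites per macrophage, washed with PBS, then exposed to compound for 24 or 72 h. Coverslips were fixed and Panoptic-stained, and 300 macrophages per coverslip were counted by light microscopy. EC50 was derived by probit regression.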

[5] = Selectivity index, ratio of HC50 for human RBC to IC50 for axenic amastigotes of Leishmania amazonensis IFLA/BR/67/PH8; procedure, shortened: as §2
[6] = tested on: Leishmania amazonensis; assay: Antileishmanial activity against promastigotes of Leishmania amazonensis IFLA/BR/67/PH8 assessed as induction of DNA fragmentation at 1 to 4 times IC50 after 24 hrs by agarose gel electrophoresis; assay type: functional, organism-based
Procedure, shortened: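 Genomic DNA was extracted with phenol/chloroform and run on agarose with GelRed (1:500) for 1 h at […]. Fragmentation was viewed under UV as a qualitative read-out.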

[7] = tested on: Leishmania amazonensis; assay: Antileishmanial activity against promastigotes of Leishmania amazonensis IFLA/BR/67/PH8 assessed as induction of early apoptosis using Annexin-V staining at 2 times IC50 after 4 hrs by flow cytometry (reference value: 8.3%); assay type: functional
[8] = tested on: Peritoneal macrophage cell; assay: Immunomodulatory activity in Swiss mouse peritoneal macrophages infected with promastigotes form of Leishmania amazonensis IFLA/BR/67/PH8 assessed as increase of IL-10 production at 6.25 to 25 uM after 72 hrs by sandwich ELISA; assay type: functional, cell-based; procedure, shortened: as §1
[9] = tested on: Leishmania amazonensis; assay: Antileishmanial activity against axenic amastigotes of Leishmania amazonensis IFLA/BR/67/PH8 after 24 hrs by MTT assay; conditions: IFLA/BR/67/PH8, 24 h
[10] = tested on: Leishmania amazonensis; assay: Antileishmanial activity against axenic amastigotes of Leishmania amazonensis IFLA/BR/67/PH8 infected in Swiss mouse peritoneal macrophages assessed as reduction of survival rate after 24 hrs by light microscopy analysis; assay type: functional, organism-based; procedure, shortened: as §3
[11] = tested on: Leishmania amazonensis; assay: Antileishmanial activity against promastigotes of Leishmania amazonensis IFLA/BR/67/PH8 assessed as induction of late apoptosis using Annexin-V/PI staining at IC50 after 4 hrs by flow cytometry (reference value: 12.05%); assay type: functional
[12] = Ratio of compound CC50 to meglumine antimoniate CC50 for Swiss mouse peritoneal macrophages; assay type: ADME, cell-based, Peritoneal macrophage cell
[13] = Ratio of compound HC50 to meglumine antimoniate HC50 for human RBC; assay type: ADME, cell-based; conditions: erythrocyte
[14] = tested on: Leishmania amazonensis; assay: Antileishmanial activity against promastigotes of Leishmania amazonensis IFLA/BR/67/PH8 assessed as viable cells using Annexin-V staining at 4 times IC50 after 4 hrs by flow cytometry (reference value: 77%); assay type: functional
[15] = tested on: Leishmania amazonensis; assay: Antileishmanial activity against promastigotes of Leishmania amazonensis IFLA/BR/67/PH8 assessed as induction of early apoptosis using Annexin-V staining at 4 times IC50 after 4 hrs by flow cytometry (reference value: 8.3%); assay type: functional
[16] = tested on: Leishmania amazonensis; assay: Antileishmanial activity against promastigotes of Leishmania amazonensis IFLA/BR/67/PH8 assessed as viable cells using Annexin-V staining at IC50 after 4 hrs by flow cytometry (reference value: 77%); assay type: functional
[17] = tested on: Leishmania amazonensis; assay: Antileishmanial activity against promastigotes of Leishmania amazonensis IFLA/BR/67/PH8 assessed as induction of late apoptosis using Annexin-V/PI staining at 4 times IC50 after 4 hrs by flow cytometry (reference value: 12.05%); assay type: functional
[18] = tested on: Leishmania amazonensis; assay: Antileishmanial activity against promastigotes of Leishmania amazonensis IFLA/BR/67/PH8 assessed as induction of necrosis using Annexin-V-FITC/PI staining at 2 times IC50 after 4 hrs by flow cytometry (reference value: 2.6%); assay type: functional
[19] = Cytotoxicity against Swiss mouse peritoneal macrophages after 24 hrs by MTT assay; assay type: cell-based, Peritoneal macrophage cell
Procedure, shortened: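 Macrophages were collected from Swiss mice 5 days after thioglycollate (3%) elicitation. About 1 x 10^6 cells per well were incubated in RPMI 1640 with 10% heat-inactivated FBS and compound for 24 h at 37°C, 5% CO₂. MTT was added for 4 h, followed by 10% SDS, and absorbance was read at 540 nm. CC50 was obtained by probit regression.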

[20] = tested on: Leishmania amazonensis; assay: Antileishmanial activity against promastigotes of Leishmania amazonensis IFLA/BR/67/PH8 after 72 hrs by Neubauer haemocytometer counting; conditions: IFLA/BR/67/PH8, 72 h
[21] = Selectivity index, ratio of HC50 for human RBC to IC50 for promastigotes of Leishmania amazonensis IFLA/BR/67/PH8; procedure, shortened: as §2
[22] = Toxicity in human RBC assessed as induction of hemolytic activity after 1 hr by spectrometer analysis; assay type: cell-based, Erythrocyte; conditions: red blood cells (RBC)
Procedure, shortened: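 A 5% suspension of human erythrocytes in PBS was mixed 4:1 with serial compound dilutions and incubated 1 h at 37°C. The reaction was stopped with PBS (pH 7.2) and spun 10 min at 1000 x g, and supernatant absorbance was read at 540 nm. Haemolysis was expressed relative to a drug-free blank and to water-induced total lysis. HC50 was obtained by probit regression.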

[23] = tested on: Peritoneal macrophage cell; assay: Immunomodulatory activity in Swiss mouse peritoneal macrophages infected with promastigotes form of Leishmania amazonensis IFLA/BR/67/PH8 assessed as increase of IL-12 production at 6.25 to 25 uM after 72 hrs by sandwich ELISA; assay type: functional, cell-based; procedure, shortened: as §1
[24] = tested on: Leishmania amazonensis; assay: Antileishmanial activity against promastigotes of Leishmania amazonensis IFLA/BR/67/PH8 assessed as induction of early apoptosis using Annexin-V staining at IC50 after 4 hrs by flow cytometry (reference value: 8.3%); assay type: functional
[25] = tested on: Leishmania amazonensis; assay: Antileishmanial activity against promastigotes of Leishmania amazonensis IFLA/BR/67/PH8 assessed as induction of necrosis using Annexin-V-FITC/PI staining at 4 times IC50 after 4 hrs by flow cytometry (reference value: 2.6%); assay type: functional
[26] = Selectivity index, ratio of CC50 for Swiss mouse peritoneal macrophages to IC50 for promastigotes of Leishmania amazonensis IFLA/BR/67/PH8; assay type: functional; procedure, shortened: as §2
[27] = tested on: Leishmania amazonensis; assay: Antileishmanial activity against promastigotes of Leishmania amazonensis IFLA/BR/67/PH8 assessed as induction of late apoptosis using Annexin-V/PI staining at 2 times IC50 after 4 hrs by flow cytometry (reference value: 12.05%); assay type: functional

With `N#Cc1c(/N=C/c2cc3cc(Br)ccc3[nH]2)sc2c1CCCC2` the Activity [1] was “Active”, the Activity [2] was 3.5% and the “Ratio CC50/EC50” value [3] was 6.12. The Activity [4] was “Dose-dependent effect”, the Selectivity Index [5] was > 43.2 and the Activity [6] was “Active”. For the same compound, the Activity [7] was 5.2%, the Activity [8] was “inactive” and the EC50 [9] was 18.5 µM. The Activity [10] was “Dose-dependent effect”, the Activity [11] was 12.5% and the selectivity ratio [12] was 840. For the same compound, the Ratio [13] was > 14800, the Activity [14] was 15.8% and the Activity [15] was 5.03%. It also gave an Activity [16] of 76.7%, an Activity [17] of 27.2% and an Activity [18] of 21.7%. The CC50 at 24 h [19] was 113 µM, the IC50 [20] was 3.37 µM and the Selectivity Index [21] was > 237. For the same compound, the HC50 at 1 h [22] was > 800 µM, the Activity [23] was “Active” and the Activity [24] was 7.1%. The Activity [25] was 51.9%, the “Ratio CC50/IC50” value [26] was 33.6 and the Activity [27] was 28.5%.
